In ChEMBL document CHEMBL1130127, “Synthesis, photophysical properties, in vivo photosensitizing efficacy, and human serum albumin binding properties of some novel bacteriochlorins” (J Med Chem, 1997) one finds Response and Binding constant data, which are given here for two molecules.

The subject of series [1] is Mus musculus. Briefly: The compound was tested in vivo for photosensitizing efficacy in DBA/2 Mice transplanted with SMT/F tumors and the activity is expressed as % response at (16-20 days) 24 hours post injection at 5 mg/kg concentration; No response. It is filed as functional, organism-based. Also noted: dose 5 mg/kg. In a few lines: (§1)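 Female DBA/2 HA-DD mice, 5-7 weeks old. A 1 mm SMT-F tumor piece from a donor was trocar-implanted subcutaneously in the axilla. At about 5 mm tumor diameter, sensitizer in 1% Tween 80/water was given iv; dose was based on extinction coefficient. At 3 or 24 h after injection, restrained mice had the tumor lit with 135 J/cm2 laser light at the in vivo long-wavelength maximum. Tumor response was followed to day 30; six mice/group.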

Series [2] deals with Mus musculus. The series is described as follows: The compound was tested in vivo for photosensitizing efficacy in DBA/2 Mice transplanted with SMT/F tumors and the activity is expressed as % response at (21-25 days) 3 hours post injection at 2.5 mg/kg concentration. It is filed as functional. In a few lines:
as §1

Series [3] concerns Mus musculus. Briefly: The compound was tested in vivo for photosensitizing efficacy in DBA/2 Mice transplanted with SMT/F tumors and the activity is expressed as % response at (6-10 days) 3 hours post injection at 1 mg/kg concentration. Format: functional.
Series [4] concerns Mus musculus. Briefly: The compound was tested in vivo for photosensitizing efficacy in DBA/2 Mice transplanted with SMT/F tumors and the activity is expressed as % response at (6-10 days) 24 hours post injection at 5 mg/kg concentration; No response. Format: functional, organism-based. Also noted: dose 5 mg/kg.
The test system of series [5] is Mus musculus. Briefly: The compound was tested in vivo for photosensitizing efficacy in DBA/2 Mice transplanted with SMT/F tumors and the activity is expressed as % response at (26-30 days) 3 hours post injection at 1 mg/kg concentration. It is filed as functional.
For series [6], the system named is Mus musculus. Briefly: The compound was tested in vivo for photosensitizing efficacy in DBA/2 Mice transplanted with SMT/F tumors and the activity is expressed as % response at (26-30 days) 24 hours post injection at 5 mg/kg concentration; No response. It is filed as functional, organism-based. More on the design: dose 5 mg/kg.
For series [7], the system named is Mus musculus. Briefly: The compound was tested in vivo for photosensitizing efficacy in DBA/2 Mice transplanted with SMT/F tumors and the activity is expressed as % response at (1-5 days) 3 hours post injection at 2.5 mg/kg concentration. It is filed as functional. In a few lines:
as §1

Series [8] has as its system Mus musculus. The series is described as follows: The compound was tested in vivo for photosensitizing efficacy in DBA/2 Mice transplanted with SMT/F tumors and the activity is expressed as % response at (6-10 days) 3 hours post injection at 2.5 mg/kg concentration. It is filed as functional. In a few lines: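 SMT-F tumor piece (1 mm) from donor implanted subcutaneously by trocar into axilla of 5–7-week-old female DBA/2 HA-DD mice; treated at ~5 mm diameter. Sensitizer dissolved in 1% Tween 80/water, given iv; 3 h later restrained mouse's tumor illuminated with 135 J/cm2 laser light at in vivo long-wavelength absorption maximum. Tumor response scored over 30 days; six mice/group.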

For series [9], the system named is Mus musculus. Briefly: The compound was tested in vivo for photosensitizing efficacy in DBA/2 Mice transplanted with SMT/F tumors and the activity is expressed as % response at (1-5 days) 3 hours post injection at 1 mg/kg concentration. It is filed as functional. In a few lines:
as §1

The target of series [10] is T1, Albumin (Homo sapiens, UniProt P02768). The series is described as follows: Binding affinity against Human serum albumin(Site II). In a few lines:
(§2)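 Fluorometric titration: HSA and sensitizer fixed at 1 × 10^-6 mol/L. Site probe varied 4 × 10^-7 to 2 × 10^-6 mol/L: DNSA for site I, read at 472 nm; DP for site II, read at 476 nm; excitation 340 nm. Incubated 4 °C, pH 7.0, 4 h, dark. Bound probe taken from standard curves of free probe (water) and HSA-bound probe (2.5 × 10^-5 mol/L HSA).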

The test system of series [11] is Mus musculus. Briefly: The compound was tested in vivo for photosensitizing efficacy in DBA/2 Mice transplanted with SMT/F tumors and the activity is expressed as % response at (11-15 days) 24 hours post injection at 5 mg/kg concentration; No response. It is filed as functional, organism-based. Also noted: dose 5 mg/kg. In a few lines:
as §1

The test system of series [12] is Mus musculus. The series is described as follows: The compound was tested in vivo for photosensitizing efficacy in DBA/2 Mice transplanted with SMT/F tumors and the activity is expressed as % response at (11-15 days) 3 hours post injection at 1 mg/kg concentration. Format: functional. In a few lines:
as §1

Series [13] relates to Mus musculus. Briefly: The compound was tested in vivo for photosensitizing efficacy in DBA/2 Mice transplanted with SMT/F tumors and the activity is expressed as % response at (16-20 days) 3 hours post injection at 2.5 mg/kg concentration. Format: functional. In a few lines:
as §1

Series [14] relates to Mus musculus. Briefly: The compound was tested in vivo for photosensitizing efficacy in DBA/2 Mice transplanted with SMT/F tumors and the activity is expressed as % response at (16-20 days) 3 hours post injection at 1 mg/kg concentration. Format: functional. In a few lines: as §1
In series [15] the test system is Mus musculus. The series is described as follows: The compound was tested in vivo for photosensitizing efficacy in DBA/2 Mice transplanted with SMT/F tumors and the activity is expressed as % response at (21-25 days) 3 hours post injection at 1 mg/kg concentration. It is filed as functional. In a few lines:
as §1

Series [16] deals with Mus musculus. The series is described as follows: The compound was tested in vivo for photosensitizing efficacy in DBA/2 Mice transplanted with SMT/F tumors and the activity is expressed as % response at (21-25 days) 24 hours post injection at 5 mg/kg concentration; No response. Format: functional, organism-based. Also noted: dose 5 mg/kg. In a few lines: as §1
Series [17] concerns Mus musculus. The series is described as follows: The compound was tested in vivo for photosensitizing efficacy in DBA/2 Mice transplanted with SMT/F tumors and the activity is expressed as % response at (11-15 days) 3 hours post injection at 2.5 mg/kg concentration. Format: functional. In a few lines:
as §1

Series [18] relates to Mus musculus. Briefly: The compound was tested in vivo for photosensitizing efficacy in DBA/2 Mice transplanted with SMT/F tumors and the activity is expressed as % response at (26-30 days) 3 hours post injection at 2.5 mg/kg concentration. Format: functional.
The target in series [19] is T1, Albumin. Briefly: Binding affinity against Human serum albumin(Site I). In a few lines: as §2
Series [20] has as its system Mus musculus. The series is described as follows: The compound was tested in vivo for photosensitizing efficacy in DBA/2 Mice transplanted with SMT/F tumors and the activity is expressed as % response at (1-5 days) 24 hours post injection at 5.0 mg/kg concentration; No response. Format: functional, organism-based. More on the design: dose 5 mg/kg. In a few lines: as §1

Series [21] relates to Mus musculus. The series is described as follows: The compound was tested in vivo for photosensitizing efficacy in DBA/2 Mice transplanted with SMT/F tumors and the activity is expressed as % response at ( 21-25 days) 24 hours post injection at 5.0 mg/kg concentration. It is filed as functional, organism-based. Also noted: dose 5 mg/kg. In a few lines:
as §1

Series [22] relates to Mus musculus. The series is described as follows: The compound was tested in vivo for photosensitizing efficacy in DBA/2 Mice transplanted with SMT/F tumors and the activity is expressed as % response at ( 26-30 days) 24 hours post injection at 5.0 mg/kg concentration. Also noted: dose 5 mg/kg. Format: functional, organism-based. In a few lines: as §1
In series [23] the test system is Mus musculus. Briefly: The compound was tested in vivo for photosensitizing efficacy in DBA/2 Mice transplanted with SMT/F tumors and the activity is expressed as % response at ( 6-10 days) 24 hours post injection at 5.0 mg/kg concentration. Format: functional, organism-based. More on the design: dose 5 mg/kg. In a few lines:
as §1

Series [24] concerns Mus musculus. Briefly: The compound was tested in vivo for photosensitizing efficacy in DBA/2 Mice transplanted with SMT/F tumors and the activity is expressed as % response at (16-20 days) 24 hours post injection at 5.0 mg/kg concentration. Format: functional, organism-based. Also noted: dose 5 mg/kg. In a few lines: as §1
Series [25] has as its system Mus musculus. The series is described as follows: The compound was tested in vivo for photosensitizing efficacy in DBA/2 Mice transplanted with SMT/F tumors and the activity is expressed as % response at (11-15 days) 24 hours post injection at 5.0 mg/kg concentration. More on the design: dose 5 mg/kg. Format: functional, organism-based. In a few lines:
as §1

The subject of series [26] is Mus musculus. Briefly: The compound was tested in vivo for photosensitizing efficacy in DBA/2 Mice transplanted with SMT/F tumors and the activity is expressed as % response at (1-5 days) 24 hours post injection at 5.0 mg/kg concentration. Also noted: dose 5 mg/kg. It is filed as functional, organism-based. In a few lines: as §1

Calls of active or inactive are those of the source. No cut-off for these calls is given here.

T1 sequence (P02768 whole entry): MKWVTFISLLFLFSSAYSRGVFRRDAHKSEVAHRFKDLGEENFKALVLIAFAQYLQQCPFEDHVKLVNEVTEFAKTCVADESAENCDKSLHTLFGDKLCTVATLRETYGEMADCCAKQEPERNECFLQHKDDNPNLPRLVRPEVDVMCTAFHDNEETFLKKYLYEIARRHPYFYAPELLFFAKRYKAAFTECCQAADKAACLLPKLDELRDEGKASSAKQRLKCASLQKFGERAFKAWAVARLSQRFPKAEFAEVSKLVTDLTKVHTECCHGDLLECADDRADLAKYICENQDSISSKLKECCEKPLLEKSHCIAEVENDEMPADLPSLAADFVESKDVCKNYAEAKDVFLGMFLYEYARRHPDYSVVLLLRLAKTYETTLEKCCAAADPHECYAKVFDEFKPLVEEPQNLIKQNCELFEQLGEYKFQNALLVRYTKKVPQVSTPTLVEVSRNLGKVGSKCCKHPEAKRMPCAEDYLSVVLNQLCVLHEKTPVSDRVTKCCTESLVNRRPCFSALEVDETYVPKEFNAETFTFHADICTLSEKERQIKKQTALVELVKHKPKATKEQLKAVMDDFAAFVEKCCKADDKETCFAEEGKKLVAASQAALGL

Take `CCc1c(C)c2[nH]c1cc1[nH]c(cc3nc4c(c5nc(c2C=O)[C@@H](C)[C@@H]5CCC(=O)NC(CC(=O)OC(C)(C)C)C(=O)OC(C)(C)C)CCC4=C3C)C(=O)C1(C)CC` (stereo partly specified): the Response result in [1], in series [4], in [6], in series [11], in series [16] and in series [20] was “inactive” in each case. Besides, the Response in series [2] is reported as 60%; in series [3] it was 80%; in series [5], 50%; in series [7], 100%; in series [8], 100%; in [9], 100%. In addition, the Response in [12] worked out at 60%; in [13], 60%; in [14], 60%; in [15] it was 50%; in series [17], 60%; in series [18] it was 60%. The Binding constant in series [10] and in series [19] was 500000 l M-1 in each case.

PORFIMER SODIUM: the Response in series [21] stood at 50%; in [22], 50%; in series [23], 100%; in series [24], 60%; in series [25], 80%; in series [26], 100%.
